# Assay outcomes from PubChem.
# Shown are actives, neighbours in structure and some others; about 3.3% of the full set was active somewhere.
# HTR1E agonist – activates the human 5-HT1E serotonin receptor; activation, % at 6 µM; hit rate 0.69% among 65,000; P28566; AID 574; CHO 5-HT1E Ga15 NFAT-bla reporter, FRET; 0% DMSO wells, 100% control agonist wells;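 active = activation above a set limit, the screen-wide mean activation plus 3 SD, cut at about 8.5% in these data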
# Target sequence (P28566 whole entry, looked up): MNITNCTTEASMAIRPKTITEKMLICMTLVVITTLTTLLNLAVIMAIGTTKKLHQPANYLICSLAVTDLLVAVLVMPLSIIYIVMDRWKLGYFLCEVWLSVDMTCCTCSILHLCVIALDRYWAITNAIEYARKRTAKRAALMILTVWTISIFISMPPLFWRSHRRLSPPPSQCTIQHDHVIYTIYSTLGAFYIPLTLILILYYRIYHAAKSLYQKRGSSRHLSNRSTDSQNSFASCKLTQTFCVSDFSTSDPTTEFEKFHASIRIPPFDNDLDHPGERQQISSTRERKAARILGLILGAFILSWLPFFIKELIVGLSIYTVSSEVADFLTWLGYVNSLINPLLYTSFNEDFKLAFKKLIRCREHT
# HTR1E antagonist – antagonists of human 5-HT1E serotonin receptor | P28566 | CHO 5-HT1E Ga15 NFAT-bla reporter, FRET, antagonist | inhibition, % at 6 µM | hit rate 0.99% among 65,000;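 active = inhibition above a set limit, the mean inhibition across every tested compound plus 3 SD, cut at about 29% in these data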;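 also: signal is the 460 over 535 nm emission ratio of beta-lactamase substrate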
# 5HT1a antag – 5-HT1a (human) receptor antagonism | AID 612 | hit rate 0.68% among 62,000 | CHO 5-HT1a Ga15 NFAT-bla reporter, antagonist mode | P08908 | inhibition, % at 10 µM;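 active = inhibition above the mean of all tested compounds plus 3 SD, cut at about 43% in these data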;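 also: receptor stimulated by 5-CT agonist at 100 nM near EC80; beta-lactamase reporter measured by ratiometric fluorescence of a cleavable substrate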
# HEK293 NFkB inh – inhibitors of the PMA/ionomycin-induced NF-kB reporter in HEK293 cells; inhibition, % at 3 µM; hit rate 0.21% among 62,000; HEK-293 NF-kB luciferase reporter, luminescence;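 active = inhibition above the mean of all tested compounds plus 3 SD, cut at about 40% in these data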
#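 Signal: luciferase luminescence; Material: HEK-293 cells with stable firefly luciferase reporter driven by four HIV NF-kB elements; Probe or stimulus: PMA with ionomycin; Replication: tested once; Times: 1 h compound pretreatment, then 16 h stimulation at 37 °C, 5% CO2; Benchmarks: DMSO and 10 µM reference inhibitor; Evaluation: per-plate % inhibition versus controls.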
# Jurkat tox 60K – cytotoxicity toward Jurkat cells; Jurkat E6.1 viability, ATP luminescence, 48 h; inhibition, % at 4 µM; hit rate 1.2% among 56,000; AID 463;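 active = inhibition above the mean inhibition of all tested compounds plus 3 SD, cut at about 28% in these data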
# 5HT1a ag – 5-HT1a (human) receptor agonism; P08908; CHO 5-HT1a Ga15 NFAT-bla reporter, FRET ratio; 0% basal, 100% maximal reference agonist; activation, % at 10 µM; hit rate 0.56% among 65,000;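 active = activation above the screen-wide mean activation plus 3 SD, cut at about 19% in these data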
# Hits are given with their value; i = inactive; nt = no result shown.
SMILES,HTR1E agonist,HTR1E antagonist,5HT1a antag,HEK293 NFkB inh,Jurkat tox 60K,5HT1a ag
CCN(CC)C(=O)Sc1cccc2cccnc12,i,i,i,i,i,i
O=C(NCCN1CCOCC1)c1cc(S(=O)(=O)NCCCN2CCCC2=O)ccc1Cl,i,i,i,i,i,i
CN1CCN(S(=O)(=O)c2ccc(NC(=O)c3csc4ccccc34)cc2)CC1,i,35,i,i,i,i
CCNC(=O)CSc1nc2ccccc2c(=O)n1CCCOC(C)C,i,i,i,i,i,i
c1ccc(-c2ccccc2-n2cnnn2)cc1,i,i,i,i,i,i
Cc1ccc(N=c2oc3cc(O)ccc3cc2C(N)=O)cc1,22,i,i,i,i,71
COc1ccc(S(=O)(=O)Cc2ccc(C(=O)N3CCN(c4cccc(C)c4)C(C)C3)o2)cc1 (centres undefined),i,i,i,i,90,i
CCCc1[nH]nc2c1C(c1ccc(O)c(OC)c1)C(C#N)=C(N)O2 (centres undefined),i,i,i,i,i,i
O=C1C2C3C=CC(CO)(O3)C2C(=O)N1c1ccccc1-c1ccccc1 (centres undefined),i,103,104,i,61,i
Cn1c(=O)c2c3c(sc2n2c(SCC(=O)c4ccc(Cl)cc4)nnc12)COC(C)(C)C3,i,i,nt,nt,nt,i
COc1ccc(N=c2oc3cc(O)ccc3cc2C(=O)NCC2CCCO2)cc1 (centres undefined),i,i,i,i,i,26
CCOc1ccccc1N1CCN(Cc2cccc(OC)c2OC)CC1,i,i,58.5,i,i,i
COc1ccc2cc(C(=O)NCc3ccco3)c(=O)oc2c1,i,i,i,i,i,i
CCCC(c1nnnn1CC1CCCO1)N1CCN(c2cc(Cl)ccc2C)CC1 (centres undefined),i,i,i,i,i,i
O=C(CN1CCN(S(=O)(=O)c2ccc(Cl)cc2)CC1)Nc1ccc2c(c1)OCO2,i,i,i,i,i,i
Cc1cc(C)n2nc(NCc3cccc(Br)c3)nc2n1,i,i,i,i,i,i
CCC1=NC(c2ccccc2OC)N(O)C1(C)C (centres undefined),i,i,i,i,i,i
O=P(O)(CN1CCCCC1)C1CCCCC1O (centres undefined),i,i,i,i,i,i
CCS(=O)(=O)NCCc1cc2ccc(C)cc2[nH]c1=O,i,i,i,i,i,i
c1ccc(N2CCN(Cc3ccsc3)CC2)nc1,i,i,i,i,i,i
CCN1CCCC1CNC(=O)c1nn(-c2ccc(C)cc2)c(=O)c2c1c1ccccc1n2C (centres undefined),37,i,i,i,i,i
CCOc1ccc(NC(=O)CCN2CCN(c3ccccc3OC)CC2)cc1,i,i,99.6,i,i,i
COc1cc(NC(=O)c2ccc3c(c2)OCO3)ccc1NC(=O)C(C)C,i,i,i,i,98,i
Cc1cccc(N2C(N)=C(C#N)C(C#N)(C#N)C2c2ccccc2)c1 (centres undefined),i,42,i,i,i,i
N#Cc1nc(COc2ccc(Cl)cc2Cl)oc1N1CCN(c2ccccc2)CC1,i,i,57,i,i,i
SMILES,HTR1E agonist,HTR1E antagonist,5HT1a antag,HEK293 NFkB inh,Jurkat tox 60K,5HT1a ag
COc1ccc(Cn2nnnc2C(c2ccc(N(C)C)cc2)N2CCC(C)CC2)cc1 (centres undefined),i,i,44,i,i,i
Cc1noc(C)c1CSc1nc2ccccc2[nH]1,i,i,i,i,i,67
N#Cc1c(N)nc(SCC(=O)NCc2ccc3c(c2)OCO3)c(C#N)c1-c1cccs1,i,i,nt,nt,nt,i
CCN(CC)CCCNC(=O)N[C@@H](Cc1ccccc1)C(=O)O,i,i,i,i,i,i
Cc1ncc(CO)c2cc(C(N)=O)c(=Nc3ccccc3)oc12,i,i,i,i,i,i
CCCCC(=O)Nc1ccc(NC(=O)c2ccc3c(c2)OCO3)cc1OC,i,i,i,i,i,i
CCC(C)NC(=O)N[C@@H](Cc1ccccc1)C(=O)O (some centres undefined),i,i,i,i,i,61
Cc1sc2nc3n(c(=O)c2c1C)Cc1ccccc1-3,i,i,i,i,i,i
COc1ccccc1N1CCN(C/C(C)=C/c2ccccc2)CC1,i,i,83.6,i,i,i
CCOC(=O)CSC1=C(C#N)C(c2ccc(C)o2)CC(=O)N1 (centres undefined),i,42.7,i,i,99.1,i
COc1nc(N2CCCC2)nc(-n2cc(-c3ccccc3)nn2)n1,i,i,i,i,i,i
COc1ccc(CN2CCN(C(=O)c3cccs3)CC2)c(OC)c1OC,i,i,i,i,i,i
CCCCCOc1ccc(C(=O)NC(CCC)C(=O)O)cc1 (centres undefined),i,i,i,i,i,i
O=C(Nc1nc(-c2ccccc2)cs1)C1CCCN(S(=O)(=O)c2ccccc2)C1 (centres undefined),i,i,i,i,39,i
COc1ccc(CC(C)N2CCN(Cc3ccccc3)CC2)c(OC)c1 (centres undefined),i,i,92.0,i,i,i
Cc1ccc(C(c2nnnn2C(C)(C)C)N(Cc2ccco2)Cc2cccs2)cc1 (centres undefined),i,i,51,i,i,i
O=C(NCc1ccccc1)N[C@@H](Cc1ccccc1)C(=O)O,i,i,i,i,i,i
COC(=O)C1=[N+]([O-])OC(C(=O)OC)C1c1c[nH]c2ccccc12 (centres undefined),i,i,i,i,i,i
CCCCCCc1ccc(-c2ncc(N)cn2)cc1,i,i,i,i,51,i
CCOC(=O)c1c(-c2ccc(C)o2)csc1N,i,i,i,i,i,i
O=C(O)c1ccc(NS(=O)(=O)c2cc(Cl)ccc2Cl)cc1O,i,i,i,i,i,i
CCCCCCn1c2c(c(=N)c3c1CCC3)CCC2,i,i,i,i,91,i
COc1ccc(N(CC(=O)NCc2cccs2)S(=O)(=O)c2c(C)nn(C)c2C)cc1,i,34,i,i,i,i
COc1cc(C(=O)N2CCN(c3ccc(C)cc3C)CC2)cc(OC)c1OC,i,i,i,i,91,i
O=P1(c2ccccc2)C=Cn2c1cc1c2CCCC1 (centres undefined),i,i,i,i,i,i
c1ccc(N2CCN(Cc3cn4cccnc4n3)CC2)cc1,59,i,i,i,i,i
O=c1cc(CSc2nnc(COc3ccccc3Cl)o2)nc2sccn12,i,i,i,i,i,i
CCOc1ccccc1C1CC(=O)NC2=C1C(=O)CCC2 (centres undefined),i,i,i,i,64,i
